# S1P1 ag-PAM – S1P1 agonists and agonism potentiators, primary screen, cell-based, primary and confirmation screens, CRE-bla reporter | Sphingosine 1-phosphate receptor 1 (Homo sapiens), P21453 | S1P1 CRE-bla cells, forskolin, beta-lactamase FRET, potentiator mode; S1P1 agonist co-added at EC20, 2 nM; 100% = saturating reference agonist, 0% = basal | activation, % at 9.5 µM | 56,000 compounds, 0.57% hits;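 active = activation above a cutoff set at the mean activation of all tested compounds plus 3 SD, cut at about 54% in these data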;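 note: forskolin at 4 µM as EC80 and the EC20 agonist is SEW2871; 100% = SEW2871 at its EC100 plus forskolin at EC80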
# HTR1E antagonist – 5-HT1E receptor antagonists, primary screen, cell-based, HTS. 5-hydroxytryptamine receptor 1E (Homo sapiens), P28566. CHO 5-HT1E Ga15 NFAT-bla reporter, FRET, antagonist. inhibition, % at 6 µM. 65,000 compounds, 0.99% hits. AID 571, 2007;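 active = inhibition above a set limit, the mean inhibition across every tested compound plus 3 SD, cut at about 29% in these data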;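 note: signal is the 460 over 535 nm emission ratio of beta-lactamase substrate; 0% = agonist plus DMSO wells and 100% = wells without agonist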
# Target sequence (P28566 whole entry, looked up): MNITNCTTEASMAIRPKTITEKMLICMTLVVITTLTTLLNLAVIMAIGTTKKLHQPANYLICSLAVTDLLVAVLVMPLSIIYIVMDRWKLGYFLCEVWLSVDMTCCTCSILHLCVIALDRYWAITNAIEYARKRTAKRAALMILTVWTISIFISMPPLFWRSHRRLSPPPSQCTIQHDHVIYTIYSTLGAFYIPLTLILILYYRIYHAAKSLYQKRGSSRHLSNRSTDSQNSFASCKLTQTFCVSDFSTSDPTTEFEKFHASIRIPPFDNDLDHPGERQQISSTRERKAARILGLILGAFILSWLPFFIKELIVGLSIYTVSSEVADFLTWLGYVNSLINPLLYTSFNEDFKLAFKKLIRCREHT
# 5-HT1A blocker – human 5-HT1a receptor antagonists, primary screen, cell-based, CHO, Ga15 NFAT-bla reporter | 5-hydroxytryptamine receptor 1A (Homo sapiens), P08908 | inhibition, % at 10 µM | 62,000 compounds, 0.68% hits | CHO 5-HT1a Ga15 NFAT-bla reporter, antagonist mode;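 active = inhibition above the mean of all tested compounds plus 3 SD, cut at about 43% in these data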;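 note: receptor stimulated by 5-CT agonist at 100 nM near EC80; beta-lactamase reporter measured by ratiometric fluorescence of a cleavable substrate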
# HTR1E agonist – 5-HT1E receptor agonists, primary screen, cell-based, HTS; 5-hydroxytryptamine receptor 1E (Homo sapiens), P28566; CHO 5-HT1E Ga15 NFAT-bla reporter, FRET; 0% DMSO wells, 100% control agonist wells; activation, % at 6 µM; 65,000 compounds, 0.69% hits; AID 574, 2007;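 active = activation above a set limit, the screen-wide mean activation plus 3 SD, cut at about 8.5% in these data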;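 note: 100% = positive control agonist at 1 µM giving full maximal response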
# HTR1A agonist – human 5-HT1a receptor agonists, primary screen, cell-based, CHO, Ga15 NFAT-bla reporter | CHO 5-HT1a Ga15 NFAT-bla reporter, FRET ratio; 0% basal, 100% maximal reference agonist | 65,000 compounds, 0.56% hits | AID 567, 2006 | activation, % at 10 µM;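 active = activation above the screen-wide mean activation plus 3 SD, cut at about 19% in these data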;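 note: 0% = DMSO wells and 100% = 5-CT at EC100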
# S1P3 agonist – human S1P3 receptor agonists, primary screen, cell-based, primary and confirmation, NFAT-BLA reporter; Sphingosine 1-phosphate receptor 3 (Homo sapiens), Q99500; S1P3 NFAT-BLA reporter cells, agonism, FRET ratio; relative to 1 µM S1P, basal subtracted; activation, % at 4.5 µM; 60,000 compounds, 0.1% hits; AID 373, 2006;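 active = activation above the screen-wide mean plus 3 SD, cut at about 4.5% in these data, passing the limit was not always enough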
#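 material = human S1P3 NFAT-BLA reporter CHO cells | schedule = 4 h compound at 37 °C, 2 h substrate at RT | measured by = fluorescent BLA substrate, ex 405 nm, em 460/535 nm ratio | controls = 1 µM S1P reference | replication = primary once, confirmation triplicate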
# An asterisk follows results filed as active; x = not tested or not shown. This is a sample that favours compounds with a hit; in the whole collection about 2.9% have one here.
SMILES,S1P1 ag-PAM,HTR1E antagonist,5-HT1A blocker,HTR1E agonist,HTR1A agonist,S1P3 agonist
Cn1nc(CC(=O)N2CCN(c3ccccc3)CC2)c2ccccc2c1=O,2,8,7,0,-3,0
COc1ccc(N2CCN(c3oc(COc4ccccc4Cl)nc3C#N)CC2)cc1,x,2,50*,0,-4,x
C=CCN(C(=O)CCC(=O)O)C1CC(=O)N(c2ccc(OCCC)cc2)C1=O (configuration not stated),-1,-16,x,0,-1,-1
O=S(=O)(c1ccc2oc(-c3ccncc3)nc2c1)c1ccc2oc(-c3ccncc3)nc2c1,-16,-14,-16,1,27*,0
CCSc1nnc(NC(=O)CSc2nnc(-c3c[nH]c4ccccc34)n2C)s1,5,-5,-14,1,-4,-1
O=S(=O)(NCCCN1CCN(c2ccccc2F)CC1)c1cccc2cccnc12,23,-5,40,9.1*,6,0
Nc1nonc1C(=O)NCCNCc1cc(Br)ccc1OCc1ccc(F)cc1,93*,10,49*,0,-1,-2
Cc1ccc(S(=O)(=O)N2CCC(C(=O)N3CCC[C@H]3C(=O)NCc3ccco3)CC2)cc1,8,-1,14,0,-3,-1
CCC(=O)Nc1c(C#N)c2nc3ccccc3nc2n1C1CCCCC1,-25,-5,x,3,10,0
COc1ccccc1-c1nc(-c2cccc(C)c2)no1,99*,5,10,0,-1,-1
CC(=O)Nc1nc2n(n1)C(c1ccc(F)cc1)C=C(c1ccccc1)N2 (configuration not stated),30,25,20,-1,0,0
CCn1nnc(-c2ccccc2NS(=O)(=O)c2ccc(C(=O)OC)cc2)n1,51,34*,21,-2,-4,-1
CCC1SC2=NC(C)=C(C(=O)OCCOC)C(c3ccc(C(=O)OC)cc3)N2C1=O (configuration not stated),4,0,x,0,0,-4
Cn1c(=O)c2c(nc(SCC(=O)Nc3ccc(N4CCOCC4)c(Cl)c3)n2C)n(C)c1=O,-8,2,-11,0,2,-1
COCCCNC(=O)CCCn1c(=O)c2ccccc2n(CC(=O)Nc2c(C)cc(C)cc2C)c1=O,5,0,7,43*,-3,-1
Cc1cccn2c(=O)c3cc(C(=O)NC(C)c4ccccc4)c(=N)n(CCCn4ccnc4)c3nc12 (configuration not stated),-497,-21,-66,5,16,4.7*
CCOC(=O)Cc1c(C)nc2c(-c3cccc(Br)c3)c[nH]n2c1=O,14,1,8,0,1,-1
COc1ccc(C(c2nnnn2Cc2ccccc2)N2CCN(c3ccccc3)CC2)cc1 (configuration not stated),-4,3,36,0,1,-1
COC(=O)Cc1c(C)c2c(O)cc(C)cc2oc1=O,0,-9,-4,-1,134*,-1
CC(C)OC(=O)c1c2nc3ccccc3nc2n2c1[nH]c(=O)c1ccccc12,8,11,x,-1,4,-2
Cc1ccccc1C(=O)c1ccc2c(c1)n(C)c(=O)n2C,-25,-10,x,0,-1,-5
CCCCOc1ccc(N2C(=O)CC(N(O)c3ccccc3)C2=O)cc1 (configuration not stated),-25,34*,9,1,0,-2
Cc1cc(/C=N/n2cnnc2)c(C)n1-c1ccc(Cl)cc1Cl,-8,40*,32,0,-2,-2
Clc1ccc2nc(NC3=NCN(CCN4CCOCC4)CN3)nc(-c3ccccc3)c2c1,-22,-2,-6,1,-3,-1
O=C(NCC(c1ccc(F)cc1)N1CCOCC1)c1ccc(Br)o1 (configuration not stated),x,-4,2,0,0,x
SMILES,S1P1 ag-PAM,HTR1E antagonist,5-HT1A blocker,HTR1E agonist,HTR1A agonist,S1P3 agonist
Cc1cc(C(=O)CSc2nnnn2-c2ccc(O)cc2)c(C)n1Cc1ccc2c(c1)OCO2,61*,8,18,1,1,0
Cc1nnc(SCc2cn3ccsc3n2)n(N)c1=O,14,12,6,0,-1,-1
CCN(C(=O)c1ccc(C(C)(C)C)cc1)c1nnc(Cn2nnc3ccccc32)s1,130*,-14,-3,2,5,-2
COc1ccc(-c2noc(-c3cc(C)cc(C)c3)n2)cc1OC,106*,-7,6,0,-2,0
O=C(NCCc1c[nH]c2ccccc12)C1CCN(c2nnc(N3CCCC3=O)s2)CC1,-23,-8,6,46*,0,0
c1coc(CNC2CCCCCCC2)c1,2,13,5,-1,42*,0
O=C(Nc1nc2ccccc2n1Cc1ccccc1)c1ccco1,-2,-7,60*,0,-2,-1
Fc1cccc(CN2CCN(c3ncccn3)CC2)c1,-13,0,3,1,-1,-1
Fc1ccc2[nH]c3c(N4CCN(c5ccccc5)CC4)ncnc3c2c1,106*,23,x,1,4,-6
Cc1ccc(C(=O)CSc2nnc(-c3ccco3)n2CC2CCCO2)cc1 (configuration not stated),-7,0,0,0,0,1
c1ccc(-c2nc(NC3CC3)nc(-n3ccnc3)n2)cc1,-11,29*,29,2,0,0
Cc1ccc(C(=O)CSC2=C(C#N)C(c3ccco3)C3=C(CC(C)(C)CC3=O)N2)cc1 (configuration not stated),11,10,-3,2,-3,-1
COc1ccc(N(CC(=O)Nc2cc(Cl)ccc2OC)S(=O)(=O)c2c(C)noc2C)cc1,-20,35*,23,0,-2,0
COc1cccc(C(=O)OCn2nnc3ccccc3c2=O)c1OC,-17,33*,14,0,0,-1
Fc1ccc(COc2ccc(/C=N/n3cnnc3)cc2)cc1,64*,4,2,1,-2,-1
CC(c1nnnn1C1CCCCC1)N(Cc1ccccc1)Cc1cccnc1 (configuration not stated),17,-8,25,-1,2,-1
Cn1cccc1C(=O)Nc1nc(-c2ccccn2)cs1,6,2,15,0,-1,1

# Screens: PubChem BioAssay, The Scripps Research Institute Molecular Screening Center
